Test results: ChEMBL document CHEMBL4665879, “Design, synthesis and evaluation of a baicalin and berberine hybrid compound as therapeutic agent for ulcerative colitis” (2020)
Calls of active or inactive are those of the source.

Tests used:
Mus musculus [1] = experiment: Anti-ulcerative colitis activity in DSS-induced BALB/c mouse ulcerative colitis model assessed as inhibited inflammation in colon at 50 mg/kg administrated for 14 days by H and E staining analysis; assay type: functional, organism-based; details: time 14.0 day
Summary of the method: (§1)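 Male SPF BALB/c mice (18–22 g), n = 8 per group. Colitis induced with freshly prepared 5% DSS (MW 36,000–50,000) in pure water as drinking water ad libitum for 7 days. Treatment at 50 mg/kg ran from day 1 for 14 days; control and model groups received pure water. Mice sacrificed after 14 days of treatment. Data as means ± S.E.M.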

Mus musculus [2] = experiment: Anti-ulcerative colitis activity in DSS-induced BALB/c mouse ulcerative colitis model assessed as promoted regeneration of intestinal mucosa at 50 mg/kg administrated for 14 days by H and E staining analysis; assay type: functional, organism-based; details: time 14.0 day; summary of the method: as §1
Mus musculus [3] = experiment: Anti-inflammatory activity against DSS-induced ulcerative colitis BALB/c mouse model assessed as reduction in TNF-alpha protein expression in colon tissue at 50 mg/kg administrated for 14 days by Western blot analysis; assay type: functional, organism-based; details: time 14.0 day; summary of the method: as §1
Mus musculus [4] = experiment: Anti-inflammatory activity against DSS-induced ulcerative colitis BALB/c mouse model assessed as reduction in TNF-alpha mRNA expression in colon tissue at 50 mg/kg administrated for 14 days by RT-qPCR analysis; assay type: functional, organism-based; details: time 14.0 day; summary of the method: as §1
Mus musculus [5] = experiment: Anti-inflammatory activity against DSS-induced ulcerative colitis BALB/c mouse model assessed as reduction in IL-6 protein expression in colon tissue at 50 mg/kg administrated for 14 days by Western blot analysis; assay type: functional, organism-based; details: time 14.0 day; summary of the method: as §1
Mus musculus [6] = experiment: Anti-inflammatory activity against DSS-induced ulcerative colitis BALB/c mouse model assessed as reduction in IL-6 mRNA expression in colon tissue at 50 mg/kg administrated for 14 days by RT-qPCR analysis; assay type: functional, organism-based; details: time 14.0 day; summary of the method: as §1
Mus musculus [7] = experiment: Anti-inflammatory activity against DSS-induced ulcerative colitis BALB/c mouse model assessed as reduction in IL-1beta protein expression in colon tissue at 50 mg/kg administrated for 14 days by Western blot analysis; assay type: functional, organism-based; details: time 14.0 day; summary of the method: as §1
Mus musculus [8] = experiment: Anti-inflammatory activity against DSS-induced ulcerative colitis BALB/c mouse model assessed as reduction in IL-1beta mRNA expression in colon tissue at 50 mg/kg administrated for 14 days by RT-qPCR analysis; assay type: functional, organism-based; details: time 14.0 day; summary of the method: as §1
Mus musculus [9] = experiment: Anti-inflammatory activity against DSS-induced ulcerative colitis BALB/c mouse model assessed as reduction in mast cells infiltration in colon tissue at 50 mg/kg administrated for 14 days by aldehyde-fuchsin orange G staining based assay; assay type: functional, organism-based; details: time 14.0 day; summary of the method: as §1
Mus musculus [10] = experiment: Anti-inflammatory activity against DSS-induced ulcerative colitis BALB/c mouse model assessed as reduction in MPO activity in colon tissue at 50 mg/kg administrated for 14 days by colorimetric method; assay type: functional, organism-based; details: time 14.0 day; summary of the method: as §1
Mus musculus [11] = experiment: Anti-ulcerative colitis activity in DSS-induced BALB/c mouse ulcerative colitis model assessed as reduction in colon damage at 50 mg/kg administrated for 14 days by H and E staining analysis; assay type: functional, organism-based; details: time 14.0 day; summary of the method: as §1
Mus musculus [12] = experiment: Anti-ulcerative colitis activity in DSS-induced BALB/c mouse ulcerative colitis model assessed as decrease in histological scores at 50 mg/kg administrated for 14 days by H and E staining analysis; assay type: functional, organism-based; details: time 14.0 day; summary of the method: as §1
Mus musculus [13] = experiment: Anti-ulcerative colitis activity in DSS-induced BALB/c mouse ulcerative colitis model assessed as decrease in spleen weight at 50 mg/kg administrated for 14 days; assay type: functional, organism-based; details: time 14.0 day; summary of the method: as §1
Mus musculus [14] = experiment: Anti-ulcerative colitis activity in DSS-induced BALB/c mouse ulcerative colitis model assessed as increase in cecum weight at 50 mg/kg administrated for 14 days; assay type: functional, organism-based; details: time 14.0 day; summary of the method: as §1
Mus musculus [15] = experiment: Anti-ulcerative colitis activity in DSS-induced BALB/c mouse ulcerative colitis model assessed as colon length/colon weight ratio at 50 mg/kg administrated for 14 days (reference value: 22.608 +/- 2.655 cm/g); assay type: functional; details: time 14 day; summary of the method: as §1
Mus musculus [16] = experiment: Anti-ulcerative colitis activity in DSS-induced BALB/c mouse ulcerative colitis model assessed as colon weight at 50 mg/kg administrated for 14 days (reference value: 0.369 +/- 0.023 g); assay type: functional; details: time 14 day; summary of the method: as §1
Mus musculus [17] = experiment: Anti-ulcerative colitis activity in DSS-induced BALB/c mouse ulcerative colitis model assessed as colon length at 50 mg/kg administrated for 14 days (reference value: 8.350 +/- 1.111 cm); assay type: functional; details: time 14 day; summary of the method: as §1
Mus musculus [18] = experiment: Anti-ulcerative colitis activity in DSS-induced BALB/c mouse ulcerative colitis model of assessed as reduction in disease activity index at 50 mg/kg administrated for 14 days; assay type: functional, organism-based; details: time 14.0 day; summary of the method: as §1
[19] = system: Salmonella enterica subsp. enterica serovar Paratyphi B; experiment: Antibacterial activity against Salmonella paratyphi B 0039 after 24 hrs by microdilution method; assay type: functional, organism-based; details: 39
Summary of the method: (§2)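 Test agents diluted in culture medium at ratios 1:2.5 to 1:640 (twofold series) and steam-sterilized; pure water as control. Inoculum from 4–5 colonies grown in nutrient broth 8 h at 37 °C, then diluted to 1.5×10^5 CFU/mL. Broth microdilution in 96-well plate, 0.1 ml strain suspension per well, 37 °C 24 h; MIC read visually.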

Salmonella typhi = experiment: Antibacterial activity against Typhoid bacillus 50071-16 after 24 hrs by microdilution method; assay type: functional, organism-based; details: Salmonella enterica subsp. enterica serovar Typhi; summary of the method: as §2
Escherichia coli = experiment: Antibacterial activity against Escherichia coli 44113-5 after 24 hrs by microdilution method; assay type: functional, organism-based
Summary of the method: (§3)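 Broth microdilution in Mueller Hinton medium, drug media diluted 1:2.5 to 1:640 and sterilized with circulating steam; pure water as control. Four to five colonies grown in nutrient broth 8 h at 37 °C and diluted to 1.5×10^5 CFU/mL. 0.1 ml per well, incubated 37 °C for 24 h; MIC read by observation.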

Pseudomonas aeruginosa = experiment: Antibacterial activity against Pseudomonas aeruginosa 10211 incubated for 24 hrs; assay type: functional, organism-based; summary of the method: as §3
Streptococcus pneumoniae = experiment: Antibacterial activity against Streptococcus pneumoniae 32215 after 24 hrs by microdilution method; assay type: functional, organism-based; summary of the method: as §3
Candida albicans = experiment: Antifungal activity against Candida albicans 98001 after 24 hrs by microdilution method; assay type: functional, organism-based; summary of the method: as §3
Streptococcus pyogenes = experiment: Antibacterial activity against streptococcus hemolyticus 32210 after 24 hrs by microdilution method; assay type: functional, organism-based; summary of the method: as §3
Staphylococcus aureus = experiment: Antibacterial activity against Staphylococcus aureus 261112-5 after 24 hrs by microdilution method; assay type: functional, organism-based; summary of the method: as §3
Mus musculus [20] = experiment: Anti-inflammatory activity against DSS-induced ulcerative colitis BALB/c mouse model assessed as reduction in colon macroscopic scores at 50 mg/kg administrated for 14 days; assay type: functional, organism-based; details: time 14.0 day; summary of the method: as §1
Mus musculus [21] = experiment: Anti-inflammatory activity against DSS-induced ulcerative colitis BALB/c mouse model assessed as increase in SOD levels in colon tissue at 50 mg/kg administrated for 14 days by xanthine oxidase based method; assay type: functional, organism-based; details: time 14.0 day; summary of the method: as §1

COc1ccc2cc3[n+](cc2c1OC)CCc1cc2c(cc1-3)OCO2.[Cl-] [BERBERINE CHLORIDE]
0.315 g: Activity (Mus musculus [16])
8.95 cm: Activity (Mus musculus [17])
inactive: Activity (Mus musculus [13])
28.175: Ratio (Mus musculus [15])
active: Activity (Mus musculus [1]) | Activity (Mus musculus [2]) | Activity (Mus musculus [3]) | Activity (Mus musculus [4]) | Activity (Mus musculus [5]) | Activity (Mus musculus [6]) | Activity (Mus musculus [7]) | Activity (Mus musculus [8]) | Activity (Mus musculus [9]) | Activity (Mus musculus [10]) | Activity (Mus musculus [11]) | Activity (Mus musculus [12]) | Activity (Mus musculus [14]) | Activity (Mus musculus [18]) | Activity [19] | Activity (Salmonella typhi) | Activity (Escherichia coli) | Activity (Pseudomonas aeruginosa) | Activity (Streptococcus pneumoniae) | Activity (Candida albicans) | Activity (Streptococcus pyogenes) | Activity (Staphylococcus aureus)

COc1ccc2cc3[n+](cc2c1OCCCCOC(=O)[C@H]1O[C@@H](Oc2cc4oc(-c5ccccc5)cc(=O)c4c(O)c2O)[C@H](O)[C@@H](O)[C@@H]1O)CCc1cc2c(cc1-3)OCO2
active: Activity (Mus musculus [1]) | Activity (Mus musculus [2]) | Activity (Mus musculus [20]) | Activity (Mus musculus [3]) | Activity (Mus musculus [4]) | Activity (Mus musculus [5]) | Activity (Mus musculus [6]) | Activity (Mus musculus [7]) | Activity (Mus musculus [8]) | Activity (Mus musculus [9]) | Activity (Mus musculus [10]) | Activity (Mus musculus [21]) | Activity (Mus musculus [11]) | Activity (Mus musculus [12]) | Activity (Mus musculus [13]) | Activity (Mus musculus [14]) | Activity (Mus musculus [18]) | Activity [19] | Activity (Salmonella typhi) | Activity (Escherichia coli) | Activity (Pseudomonas aeruginosa) | Activity (Streptococcus pneumoniae) | Activity (Candida albicans) | Activity (Streptococcus pyogenes) | Activity (Staphylococcus aureus)
29.769: Ratio (Mus musculus [15])
0.311 g: Activity (Mus musculus [16])
9.288 cm: Activity (Mus musculus [17])

O=C(O)[C@H]1O[C@@H](Oc2cc3oc(-c4ccccc4)cc(=O)c3c(O)c2O)[C@H](O)[C@@H](O)[C@@H]1O [BAICALIN]
0.369 g: Activity (Mus musculus [16])
inactive: Activity (Mus musculus [3]) | Activity (Mus musculus [4]) | Activity (Mus musculus [5]) | Activity (Mus musculus [6]) | Activity (Mus musculus [7]) | Activity (Mus musculus [8]) | Activity (Mus musculus [11]) | Activity (Mus musculus [13]) | Activity (Mus musculus [14]) | Activity (Mus musculus [18]) | Activity [19] | Activity (Salmonella typhi) | Activity (Escherichia coli) | Activity (Pseudomonas aeruginosa) | Activity (Streptococcus pneumoniae) | Activity (Candida albicans) | Activity (Streptococcus pyogenes) | Activity (Staphylococcus aureus)
8.74 cm: Activity (Mus musculus [17])
24.172: Ratio (Mus musculus [15])
